Source: ChEMBL document CHEMBL1165969, “Synthesis and cytotoxicity of novel indirubin-5-carboxamides” (Bioorg Med Chem, 2010)

Experiments:
[1] = molecular target: Ribosomal protein S6 kinase beta-1 (Homo sapiens) (UniProt P23443); experiment: Inhibition of p70S6K1 assessed as residual activity at 1 uM after 80 mins by microplate scintillation counting
Procedure, shortened: (§1)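 Kinase profiling was outsourced to a contract laboratory as a panel of 30 protein kinases. Each compound was tested at two concentrations, and residual kinase activity was recorded.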

[2] = molecular target: RAF proto-oncogene serine/threonine-protein kinase (Homo sapiens) (UniProt P04049); experiment: Inhibition of RAF1 assessed as residual activity at 1 uM after 80 mins by microplate scintillation counting; procedure, shortened: as §1
[3] = molecular target: Receptor tyrosine-protein kinase erbB-2 (Homo sapiens) (UniProt P04626); experiment: Inhibition of ERBB2 assessed as residual activity at 1 uM after 80 mins by microplate scintillation counting
[4] = molecular target: Mast/stem cell growth factor receptor Kit (Homo sapiens) (UniProt P10721); experiment: Inhibition of KIT assessed as residual activity at 10 uM after 80 mins by microplate scintillation counting
[5] = molecular target: Glycogen synthase kinase-3 beta (Homo sapiens, UniProt P49841); experiment: Inhibition of GSK3-beta assessed as residual activity at 10 uM after 80 mins by microplate scintillation counting
[6] = molecular target: Vascular endothelial growth factor receptor 2 (Homo sapiens) (UniProt P35968); experiment: Inhibition of VEGFR2 assessed as residual activity at 1 uM after 80 mins by microplate scintillation counting; procedure, shortened: as §1
Sequence of Vascular endothelial growth factor receptor 2 (Homo sapiens) (P35968 whole entry): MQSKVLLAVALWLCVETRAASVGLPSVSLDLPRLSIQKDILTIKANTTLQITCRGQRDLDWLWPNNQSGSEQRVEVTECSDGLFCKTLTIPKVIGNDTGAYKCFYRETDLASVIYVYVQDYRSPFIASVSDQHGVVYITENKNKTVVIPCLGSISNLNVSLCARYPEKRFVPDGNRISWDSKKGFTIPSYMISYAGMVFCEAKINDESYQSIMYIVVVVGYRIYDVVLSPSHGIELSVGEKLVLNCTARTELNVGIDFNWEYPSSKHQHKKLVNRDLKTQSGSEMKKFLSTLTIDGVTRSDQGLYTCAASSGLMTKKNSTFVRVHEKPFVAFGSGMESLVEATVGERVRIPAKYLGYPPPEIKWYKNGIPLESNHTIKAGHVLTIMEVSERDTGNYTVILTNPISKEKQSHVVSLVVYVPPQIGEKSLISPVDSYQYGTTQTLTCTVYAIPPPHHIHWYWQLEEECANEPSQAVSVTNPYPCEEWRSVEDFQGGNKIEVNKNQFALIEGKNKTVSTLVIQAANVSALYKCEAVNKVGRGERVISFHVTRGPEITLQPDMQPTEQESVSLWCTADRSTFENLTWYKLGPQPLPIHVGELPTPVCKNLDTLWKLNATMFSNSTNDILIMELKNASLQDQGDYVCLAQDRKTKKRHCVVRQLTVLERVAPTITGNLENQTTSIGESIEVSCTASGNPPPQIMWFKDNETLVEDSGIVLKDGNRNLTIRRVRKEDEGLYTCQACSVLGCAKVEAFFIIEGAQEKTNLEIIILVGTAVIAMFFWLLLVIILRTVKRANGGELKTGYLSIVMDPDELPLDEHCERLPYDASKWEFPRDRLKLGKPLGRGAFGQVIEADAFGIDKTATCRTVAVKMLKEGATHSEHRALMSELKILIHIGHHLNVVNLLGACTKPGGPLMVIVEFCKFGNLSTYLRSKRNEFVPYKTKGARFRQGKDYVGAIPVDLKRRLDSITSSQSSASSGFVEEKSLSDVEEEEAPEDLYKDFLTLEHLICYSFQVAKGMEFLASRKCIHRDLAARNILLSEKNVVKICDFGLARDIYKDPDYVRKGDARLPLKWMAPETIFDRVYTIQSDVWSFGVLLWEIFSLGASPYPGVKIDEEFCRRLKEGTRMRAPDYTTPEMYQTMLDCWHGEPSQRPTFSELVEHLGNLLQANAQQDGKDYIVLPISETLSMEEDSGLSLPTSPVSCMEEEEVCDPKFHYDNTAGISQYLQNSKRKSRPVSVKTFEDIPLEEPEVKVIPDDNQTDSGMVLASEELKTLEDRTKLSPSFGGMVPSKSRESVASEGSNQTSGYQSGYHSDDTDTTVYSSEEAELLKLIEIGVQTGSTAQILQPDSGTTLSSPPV

[7] = molecular target: Tyrosine-protein kinase ABL1 (Homo sapiens) (UniProt P00519); experiment: Inhibition of ABL1 assessed as residual activity at 10 uM after 80 mins by microplate scintillation counting
[8] = molecular target: Fibroblast growth factor receptor 1 (Homo sapiens) (UniProt P11362); experiment: Inhibition of FGFR1 assessed as residual activity at 1 uM after 80 mins by microplate scintillation counting
[9] = molecular target: Insulin-like growth factor 1 receptor (Homo sapiens) (UniProt P08069); experiment: Inhibition of IGF1R assessed as residual activity at 10 uM after 80 mins by microplate scintillation counting
Sequence of Insulin-like growth factor 1 receptor (Homo sapiens) (P08069 31-736 limits assumed): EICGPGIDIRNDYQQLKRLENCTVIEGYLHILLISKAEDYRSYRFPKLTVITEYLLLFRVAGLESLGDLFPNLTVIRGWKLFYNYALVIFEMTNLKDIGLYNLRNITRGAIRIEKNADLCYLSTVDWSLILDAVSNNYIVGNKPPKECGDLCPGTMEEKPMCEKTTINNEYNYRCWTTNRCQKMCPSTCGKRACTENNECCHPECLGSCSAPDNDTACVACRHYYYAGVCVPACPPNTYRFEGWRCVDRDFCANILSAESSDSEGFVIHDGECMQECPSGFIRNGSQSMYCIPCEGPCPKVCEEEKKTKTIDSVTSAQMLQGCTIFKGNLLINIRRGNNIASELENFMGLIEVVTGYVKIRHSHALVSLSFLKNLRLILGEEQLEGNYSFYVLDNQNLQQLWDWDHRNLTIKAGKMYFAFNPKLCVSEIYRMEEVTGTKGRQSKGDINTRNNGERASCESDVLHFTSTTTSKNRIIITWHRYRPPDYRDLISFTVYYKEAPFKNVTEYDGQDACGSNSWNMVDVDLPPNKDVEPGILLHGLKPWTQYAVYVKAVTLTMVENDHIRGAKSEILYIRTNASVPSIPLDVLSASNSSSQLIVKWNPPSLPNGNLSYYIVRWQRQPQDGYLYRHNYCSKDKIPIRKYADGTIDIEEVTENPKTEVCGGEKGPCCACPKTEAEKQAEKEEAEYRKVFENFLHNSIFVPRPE
Sequence of Insulin-like growth factor 1 receptor (Homo sapiens) (P08069 741-1367 limits assumed): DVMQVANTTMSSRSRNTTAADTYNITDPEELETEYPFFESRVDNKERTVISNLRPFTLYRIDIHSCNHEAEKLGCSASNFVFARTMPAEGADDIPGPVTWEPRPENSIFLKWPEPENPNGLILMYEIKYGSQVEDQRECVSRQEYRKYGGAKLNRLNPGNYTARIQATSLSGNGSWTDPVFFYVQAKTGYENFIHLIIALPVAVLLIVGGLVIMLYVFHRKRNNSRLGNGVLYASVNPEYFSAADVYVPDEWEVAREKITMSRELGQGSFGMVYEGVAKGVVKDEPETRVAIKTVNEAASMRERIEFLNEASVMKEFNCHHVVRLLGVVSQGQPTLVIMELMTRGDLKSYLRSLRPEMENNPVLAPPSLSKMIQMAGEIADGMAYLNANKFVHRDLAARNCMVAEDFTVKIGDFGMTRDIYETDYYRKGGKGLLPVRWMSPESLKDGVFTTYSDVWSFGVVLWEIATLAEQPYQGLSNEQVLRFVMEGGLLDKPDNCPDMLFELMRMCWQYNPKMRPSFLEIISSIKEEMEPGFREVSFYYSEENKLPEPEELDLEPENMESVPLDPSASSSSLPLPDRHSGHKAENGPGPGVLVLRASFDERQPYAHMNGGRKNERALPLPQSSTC

[10] = molecular target: Muscle, skeletal receptor tyrosine-protein kinase (Homo sapiens) (UniProt O15146); experiment: Inhibition of MUSK assessed as residual activity at 10 uM after 80 mins by microplate scintillation counting
[11] = molecular target: T1, Cyclin-dependent kinase 2/cyclin E1 (Homo sapiens) (UniProt P24864+P24941); experiment: Inhibition of CDK2/Cyclin E assessed as residual activity at 1 uM after 80 mins by microplate scintillation counting; type: protein-complex assay
[12] = molecular target: Focal adhesion kinase 1 (Homo sapiens) (UniProt Q05397); experiment: Inhibition of FAK assessed as residual activity at 10 uM after 80 mins by microplate scintillation counting
[13] = molecular target: Aurora kinase B (Homo sapiens) (UniProt Q96GD4); experiment: Inhibition of Aurora B assessed as residual activity at 10 uM after 80 mins by microplate scintillation counting
[14] = molecular target: Ribosomal protein S6 kinase beta-1 (Homo sapiens) (UniProt P23443); experiment: Inhibition of p70S6K1 assessed as residual activity at 10 uM after 80 mins by microplate scintillation counting; procedure, shortened: as §1
[15] = molecular target: Proto-oncogene tyrosine-protein kinase Src (Homo sapiens) (UniProt P12931); experiment: Inhibition of SRC assessed as residual activity at 1 uM after 80 mins by microplate scintillation counting; procedure, shortened: as §1
[16] = molecular target: Tyrosine-protein kinase JAK2 (Homo sapiens) (UniProt O60674); experiment: Inhibition of JAK2 assessed as residual activity at 1 uM after 80 mins by microplate scintillation counting
Sequence of Tyrosine-protein kinase JAK2 (Homo sapiens) (O60674 whole entry): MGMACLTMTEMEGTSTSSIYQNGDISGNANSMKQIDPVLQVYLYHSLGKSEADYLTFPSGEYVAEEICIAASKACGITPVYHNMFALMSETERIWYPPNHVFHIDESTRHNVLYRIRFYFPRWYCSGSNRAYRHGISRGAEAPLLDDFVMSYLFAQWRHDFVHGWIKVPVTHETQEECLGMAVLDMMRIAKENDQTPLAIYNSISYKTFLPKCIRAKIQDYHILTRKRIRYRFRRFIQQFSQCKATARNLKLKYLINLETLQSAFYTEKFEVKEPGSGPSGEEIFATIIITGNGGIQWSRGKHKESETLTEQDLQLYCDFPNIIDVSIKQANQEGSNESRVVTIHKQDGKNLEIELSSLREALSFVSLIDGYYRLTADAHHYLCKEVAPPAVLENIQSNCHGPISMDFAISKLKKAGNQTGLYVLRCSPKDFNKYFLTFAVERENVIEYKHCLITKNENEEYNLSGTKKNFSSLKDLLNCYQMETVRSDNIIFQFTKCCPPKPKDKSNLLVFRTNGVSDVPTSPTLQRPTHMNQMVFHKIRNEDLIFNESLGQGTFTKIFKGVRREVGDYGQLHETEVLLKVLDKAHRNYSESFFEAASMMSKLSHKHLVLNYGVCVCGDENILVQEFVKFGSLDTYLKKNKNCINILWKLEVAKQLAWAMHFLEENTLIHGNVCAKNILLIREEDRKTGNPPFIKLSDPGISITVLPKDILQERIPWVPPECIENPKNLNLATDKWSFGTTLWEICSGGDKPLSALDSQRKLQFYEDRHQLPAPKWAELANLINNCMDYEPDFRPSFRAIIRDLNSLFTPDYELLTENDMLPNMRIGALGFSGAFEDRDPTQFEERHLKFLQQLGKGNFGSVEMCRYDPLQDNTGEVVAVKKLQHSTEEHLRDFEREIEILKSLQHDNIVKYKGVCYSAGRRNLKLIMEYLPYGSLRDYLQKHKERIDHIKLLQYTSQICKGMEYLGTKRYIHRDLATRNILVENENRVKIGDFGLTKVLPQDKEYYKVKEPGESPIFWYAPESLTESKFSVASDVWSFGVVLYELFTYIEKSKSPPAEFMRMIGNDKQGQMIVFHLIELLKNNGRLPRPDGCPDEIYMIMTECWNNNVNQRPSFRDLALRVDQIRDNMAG

[17] = molecular target: Serine/threonine-protein kinase Chk2 (Homo sapiens) (UniProt O96017); experiment: Inhibition of CHK2 assessed as residual activity at 1 uM after 80 mins by microplate scintillation counting
[18] = molecular target: Aurora kinase A (Homo sapiens) (UniProt O14965); experiment: Inhibition of Aurora A assessed as residual activity at 1 uM after 80 mins by microplate scintillation counting
[19] = molecular target: T1, Cyclin-dependent kinase 2/cyclin E1 (Homo sapiens); experiment: Inhibition of CDK2/Cyclin E assessed as residual activity at 10 uM after 80 mins by microplate scintillation counting; type: protein-complex assay
[20] = molecular target: Vascular endothelial growth factor receptor 3 (Homo sapiens) (UniProt P35916); experiment: Inhibition of VEGFR3 assessed as residual activity at 10 uM after 80 mins by microplate scintillation counting; procedure, shortened: as §1
[21] = molecular target: Tyrosine-protein kinase JAK2 (Homo sapiens) (UniProt O60674); experiment: Inhibition of JAK2 assessed as residual activity at 10 uM after 80 mins by microplate scintillation counting
[22] = molecular target: Vascular endothelial growth factor receptor 2 (Homo sapiens) (UniProt P35968); experiment: Inhibition of VEGFR2 assessed as residual activity at 10 uM after 80 mins by microplate scintillation counting; procedure, shortened: as §1
[23] = molecular target: Aurora kinase C (Homo sapiens) (UniProt Q9UQB9); experiment: Inhibition of Aurora C assessed as residual activity at 1 uM after 80 mins by microplate scintillation counting
[24] = molecular target: T2, Cyclin-dependent kinase 1/cyclin B1 (Homo sapiens) (UniProt P06493+P14635); experiment: Inhibition of CDK1/Cyclin B1 assessed as residual activity at 10 uM after 80 mins by microplate scintillation counting; type: protein-complex assay
T2 sequence (P06493 whole entry, looked up): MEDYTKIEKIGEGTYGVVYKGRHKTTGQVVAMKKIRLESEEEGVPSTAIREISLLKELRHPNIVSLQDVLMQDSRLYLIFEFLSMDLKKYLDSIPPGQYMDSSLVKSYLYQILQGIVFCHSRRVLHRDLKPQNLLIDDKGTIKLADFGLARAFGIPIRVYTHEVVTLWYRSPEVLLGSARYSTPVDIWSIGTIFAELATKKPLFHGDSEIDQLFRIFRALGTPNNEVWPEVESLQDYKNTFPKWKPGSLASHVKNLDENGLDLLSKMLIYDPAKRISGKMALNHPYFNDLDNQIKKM
T2 sequence (P14635 whole entry, looked up): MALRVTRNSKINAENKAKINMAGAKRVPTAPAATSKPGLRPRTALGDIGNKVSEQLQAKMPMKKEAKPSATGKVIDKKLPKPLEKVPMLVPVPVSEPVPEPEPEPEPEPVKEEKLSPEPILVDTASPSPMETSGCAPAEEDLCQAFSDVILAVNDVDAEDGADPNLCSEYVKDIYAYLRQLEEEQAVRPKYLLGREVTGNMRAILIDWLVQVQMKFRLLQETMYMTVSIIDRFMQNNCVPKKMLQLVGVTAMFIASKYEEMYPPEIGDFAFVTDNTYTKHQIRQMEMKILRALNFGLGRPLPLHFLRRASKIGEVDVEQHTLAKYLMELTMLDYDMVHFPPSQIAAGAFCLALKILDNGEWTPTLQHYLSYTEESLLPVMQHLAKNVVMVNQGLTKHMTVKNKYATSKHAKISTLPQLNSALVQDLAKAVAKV

[25] = molecular target: Cyclin-dependent kinase 4/cyclin D1 (Homo sapiens) (UniProt P11802+P24385); experiment: Inhibition of CDK4/Cyclin D1 assessed as residual activity at 10 uM after 80 mins by microplate scintillation counting; type: protein-complex assay
[26] = molecular target: T2, Cyclin-dependent kinase 1/cyclin B1 (Homo sapiens); experiment: Inhibition of CDK1/Cyclin B1 assessed as residual activity at 1 uM after 80 mins by microplate scintillation counting; type: protein-complex assay
[27] = molecular target: Tyrosine-protein kinase Fgr (Homo sapiens) (UniProt P09769); experiment: Inhibition of FGR assessed as residual activity at 10 uM after 80 mins by microplate scintillation counting
[28] = molecular target: Insulin-like growth factor 1 receptor (Homo sapiens) (UniProt P08069); experiment: Inhibition of IGF1R assessed as residual activity at 1 uM after 80 mins by microplate scintillation counting

Sequence of Ribosomal protein S6 kinase beta-1 (Homo sapiens) (P23443 whole entry, looked up): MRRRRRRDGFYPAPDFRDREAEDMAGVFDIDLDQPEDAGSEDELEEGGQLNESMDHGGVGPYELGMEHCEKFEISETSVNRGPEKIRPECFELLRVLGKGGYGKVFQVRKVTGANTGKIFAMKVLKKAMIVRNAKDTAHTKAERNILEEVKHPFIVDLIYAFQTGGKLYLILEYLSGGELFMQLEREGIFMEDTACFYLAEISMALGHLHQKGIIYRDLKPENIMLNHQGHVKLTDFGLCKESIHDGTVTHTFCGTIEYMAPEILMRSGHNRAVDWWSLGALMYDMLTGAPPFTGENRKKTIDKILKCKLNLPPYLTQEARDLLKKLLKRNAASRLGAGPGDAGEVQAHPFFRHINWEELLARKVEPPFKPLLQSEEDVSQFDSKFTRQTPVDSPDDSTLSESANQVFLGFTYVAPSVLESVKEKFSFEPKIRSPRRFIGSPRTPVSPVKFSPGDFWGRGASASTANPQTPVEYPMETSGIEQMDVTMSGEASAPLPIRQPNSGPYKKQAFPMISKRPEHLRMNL

`CN1CCN(c2ccc(NC(=O)c3ccc4c(c3)/C(=C3/Nc5ccccc5C3=O)C(=O)N4)cc2)CC1` was tested, and the Activity [1] was 94%, the Activity [2] was 94% and the Activity [3] was 99%. It also gave an Activity [4] of 129%, an Activity [5] of 6% and an Activity [6] of 100%. The Activity [7] was 26%, the Activity [8] was 88% and the Activity [9] was 103%. It also gave an Activity [10] of 31%, an Activity [11] of 63% and an Activity [12] of 92%. For the same molecule, the Activity [13] was 73%, the Activity [14] was 48% and the Activity [15] was 132%. For the same molecule, the Activity [16] was 95%, the Activity [17] was 90% and the Activity [18] was 86%. For the same molecule, the Activity [19] was 14%, the Activity [20] was 37% and the Activity [21] was 48%. The Activity [22] was 65%, the Activity [23] was 83% and the Activity [24] was 23%. The Activity [25] was 18%, the Activity [26] was 79% and the Activity [27] was < 50%. For the same molecule, the Activity [28] was 102%.
